Experiments:
[1] = biological target: T1, Gastric inhibitory polypeptide receptor (Homo sapiens, UniProt P48546); experiment: Displacement of [125I]porcine GIP from human recombinant GIPR receptor expressed in BHK cells by scintillation proximity assay; format: cell-based
T1 sequence (P48546 whole entry): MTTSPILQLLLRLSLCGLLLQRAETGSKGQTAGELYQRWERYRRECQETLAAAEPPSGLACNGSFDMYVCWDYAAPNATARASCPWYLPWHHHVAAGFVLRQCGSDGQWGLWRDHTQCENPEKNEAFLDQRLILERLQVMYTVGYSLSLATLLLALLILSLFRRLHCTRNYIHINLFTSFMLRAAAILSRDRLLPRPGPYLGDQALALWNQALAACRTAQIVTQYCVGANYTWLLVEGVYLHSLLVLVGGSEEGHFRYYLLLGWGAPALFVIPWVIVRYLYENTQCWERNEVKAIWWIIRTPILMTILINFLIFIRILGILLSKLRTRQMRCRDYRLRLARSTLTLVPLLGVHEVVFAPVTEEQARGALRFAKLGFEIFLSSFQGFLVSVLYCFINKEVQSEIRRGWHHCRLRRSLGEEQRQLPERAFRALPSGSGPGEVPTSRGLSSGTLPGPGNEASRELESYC

[2] = biological target: Glucagon receptor (Homo sapiens, UniProt P47871); experiment: Displacement of [125I]porcine glucagon from human recombinant glucagon receptor expressed in BHK cells by scintillation proximity assay; format: cell-based
Glucagon receptor, sequence (P47871 whole entry): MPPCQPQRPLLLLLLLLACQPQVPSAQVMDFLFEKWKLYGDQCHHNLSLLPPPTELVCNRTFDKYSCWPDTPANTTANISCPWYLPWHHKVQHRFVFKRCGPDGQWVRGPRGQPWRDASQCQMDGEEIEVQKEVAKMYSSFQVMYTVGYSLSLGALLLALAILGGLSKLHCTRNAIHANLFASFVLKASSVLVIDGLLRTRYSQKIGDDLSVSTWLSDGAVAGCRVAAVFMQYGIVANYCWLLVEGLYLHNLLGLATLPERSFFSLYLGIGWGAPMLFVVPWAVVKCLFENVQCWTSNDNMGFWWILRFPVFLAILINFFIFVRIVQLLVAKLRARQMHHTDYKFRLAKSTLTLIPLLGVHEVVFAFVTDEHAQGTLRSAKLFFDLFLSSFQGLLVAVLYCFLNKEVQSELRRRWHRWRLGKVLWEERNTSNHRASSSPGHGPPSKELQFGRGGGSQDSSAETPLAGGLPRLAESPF

[3] = Half life in fasted Sprague-Dawley rat plasma at 1.9 mg/kg, iv by HTLC-MS/MS analysis; format: ADME, organism-based; set-up: dose 1.9 mg/kg, route intravenous
In short: (§1)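 Rats were dosed intravenously and perorally in separate arms, and plasma concentration-time profiles were obtained. Half-life was taken from the iv arm. Clearance, oral bioavailability, Cmax and Tmax were derived from the profiles.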

[4] = Oral bioavailability in fasted Sprague-Dawley rat at 3.9 mg/kg by HTLC-MS/MS analysis; format: ADME, organism-based; settings: in vivo
In short: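 Separate intravenous and peroral dosing arms per compound, with plasma concentration followed against time. Oral bioavailability (F_po) is reported per compound together with the intravenous half-life and clearance. The dose used for each arm is listed per compound.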

[5] = Clearance in fasted Sprague-Dawley rat at 1.9 mg/kg, iv and 3.9 mg/kg, po by HTLC-MS/MS analysis; format: ADME, organism-based; settings: in vivo; in short: as §1
[6] = Cmax in fasted Sprague-Dawley rat at 1.9 mg/kg, iv and 3.9 mg/kg, po by HTLC-MS/MS analysis; format: ADME, organism-based; settings: in vivo; in short: as §1
[7] = Tmax in fasted Sprague-Dawley rat at 1.9 mg/kg, iv and 3.9 mg/kg, po by HTLC-MS/MS analysis; format: ADME, organism-based; settings: in vivo
In short: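 Plasma concentration–time profiles were recorded after separate intravenous and peroral dosing at the per-compound doses listed. T_max is reported in min alongside C_max (ng/mL), intravenous half-life and clearance ((mL/min)/kg).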

[8] = species: Homo sapiens; experiment: Selectivity ratio of IC50 for human recombinant glucagon receptor to IC50 for human recombinant GIPR
In short: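 Competition binding of compounds to recombinant human glucagon and GIP receptors on BHK cell membranes, run in parallel as a scintillation proximity assay and, for selected compounds, as a membrane filtration assay.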

[9] = species: Homo sapiens; experiment: Selectivity for human recombinant glucagon receptor over human GLP1R

An IC50 [1] of 368 nM, an IC50 [2] of 48 nM and a half-life [3] of 35 min were found for `O=C(O)CCNC(=O)c1ccc(CN(c2ccc(C3=CCCCC3)cc2)c2nc(-c3ccc(C(F)(F)F)cc3)cs2)cc1` in this work. It also gave a bioavailability [4] of 3%, a clearance [5] of 44 mL/min/kg and a Cmax [6] of 36 ng/mL. For the same compound, the Tmax [7] was 30 min, the fold change (FC) [8] was 5 and the fold change (FC) [9] was over 50.
